Activity calls are given as the source filed them. No cut-off for these calls is given here.
Legend:
[1] = molecular target: T1, Progesterone receptor (Oryctolagus cuniculus) (UniProt P06186); assay: Binding affinity for rat progesterone receptor compared to progesterone
T1 sequence (whole entry): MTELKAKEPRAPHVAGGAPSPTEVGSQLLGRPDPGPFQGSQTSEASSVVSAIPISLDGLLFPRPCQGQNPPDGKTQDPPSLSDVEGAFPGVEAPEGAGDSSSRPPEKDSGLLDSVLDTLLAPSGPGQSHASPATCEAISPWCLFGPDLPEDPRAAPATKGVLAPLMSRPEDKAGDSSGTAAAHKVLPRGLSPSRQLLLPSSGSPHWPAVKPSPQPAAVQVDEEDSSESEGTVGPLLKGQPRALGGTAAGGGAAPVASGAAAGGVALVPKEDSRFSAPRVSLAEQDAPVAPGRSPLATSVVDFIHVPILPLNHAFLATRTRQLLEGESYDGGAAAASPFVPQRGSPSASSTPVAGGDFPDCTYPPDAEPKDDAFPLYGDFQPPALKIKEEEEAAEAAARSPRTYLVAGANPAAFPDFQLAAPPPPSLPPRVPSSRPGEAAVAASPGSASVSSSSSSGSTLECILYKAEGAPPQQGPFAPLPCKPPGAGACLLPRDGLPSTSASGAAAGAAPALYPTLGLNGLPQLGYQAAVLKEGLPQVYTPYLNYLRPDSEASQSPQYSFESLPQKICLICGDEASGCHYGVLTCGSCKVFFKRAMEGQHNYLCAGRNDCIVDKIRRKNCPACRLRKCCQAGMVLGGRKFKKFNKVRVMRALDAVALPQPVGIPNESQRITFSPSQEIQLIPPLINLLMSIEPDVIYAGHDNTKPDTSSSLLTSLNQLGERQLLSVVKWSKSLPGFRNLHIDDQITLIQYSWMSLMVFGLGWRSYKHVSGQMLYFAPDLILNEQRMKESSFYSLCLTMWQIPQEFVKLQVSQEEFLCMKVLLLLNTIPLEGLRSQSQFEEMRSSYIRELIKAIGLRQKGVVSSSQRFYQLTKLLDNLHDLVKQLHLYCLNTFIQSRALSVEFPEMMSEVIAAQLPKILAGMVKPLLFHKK

[2] = molecular target: T2, Androgen receptor (Rattus norvegicus) (UniProt P15207); assay: Binding affinity for rat androgen receptor compared to dihydrotestosterone; No affinity
T2 sequence (whole entry): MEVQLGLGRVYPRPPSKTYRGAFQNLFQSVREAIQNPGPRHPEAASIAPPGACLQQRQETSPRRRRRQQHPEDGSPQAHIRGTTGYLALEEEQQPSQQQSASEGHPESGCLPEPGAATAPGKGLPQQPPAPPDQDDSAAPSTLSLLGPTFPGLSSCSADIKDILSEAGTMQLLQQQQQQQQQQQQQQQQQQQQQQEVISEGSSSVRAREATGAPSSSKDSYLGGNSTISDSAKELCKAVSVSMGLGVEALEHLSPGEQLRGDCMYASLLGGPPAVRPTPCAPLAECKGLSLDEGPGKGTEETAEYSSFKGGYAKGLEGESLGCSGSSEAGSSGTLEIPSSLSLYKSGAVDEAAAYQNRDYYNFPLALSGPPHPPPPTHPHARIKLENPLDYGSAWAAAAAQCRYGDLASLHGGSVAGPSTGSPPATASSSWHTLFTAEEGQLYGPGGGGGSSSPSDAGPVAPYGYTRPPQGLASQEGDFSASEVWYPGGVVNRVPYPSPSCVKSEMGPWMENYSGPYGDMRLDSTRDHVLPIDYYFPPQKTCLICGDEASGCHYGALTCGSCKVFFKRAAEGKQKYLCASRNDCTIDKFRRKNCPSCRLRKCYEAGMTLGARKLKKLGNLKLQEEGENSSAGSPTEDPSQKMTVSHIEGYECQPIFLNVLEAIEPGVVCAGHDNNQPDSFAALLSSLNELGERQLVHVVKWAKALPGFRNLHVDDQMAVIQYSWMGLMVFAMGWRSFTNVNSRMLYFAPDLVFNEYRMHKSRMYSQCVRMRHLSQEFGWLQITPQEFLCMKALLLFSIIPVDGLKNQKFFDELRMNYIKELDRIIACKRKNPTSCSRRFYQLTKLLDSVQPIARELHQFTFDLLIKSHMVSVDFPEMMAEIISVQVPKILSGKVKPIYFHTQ

[3] = molecular target: T3, Mineralocorticoid receptor (Rattus norvegicus) (UniProt P22199); assay: Relative potency as antialdosterone activity compared to spironolactone 1 hr after oral administration; assay type: functional, organism-based
T3 sequence (whole entry): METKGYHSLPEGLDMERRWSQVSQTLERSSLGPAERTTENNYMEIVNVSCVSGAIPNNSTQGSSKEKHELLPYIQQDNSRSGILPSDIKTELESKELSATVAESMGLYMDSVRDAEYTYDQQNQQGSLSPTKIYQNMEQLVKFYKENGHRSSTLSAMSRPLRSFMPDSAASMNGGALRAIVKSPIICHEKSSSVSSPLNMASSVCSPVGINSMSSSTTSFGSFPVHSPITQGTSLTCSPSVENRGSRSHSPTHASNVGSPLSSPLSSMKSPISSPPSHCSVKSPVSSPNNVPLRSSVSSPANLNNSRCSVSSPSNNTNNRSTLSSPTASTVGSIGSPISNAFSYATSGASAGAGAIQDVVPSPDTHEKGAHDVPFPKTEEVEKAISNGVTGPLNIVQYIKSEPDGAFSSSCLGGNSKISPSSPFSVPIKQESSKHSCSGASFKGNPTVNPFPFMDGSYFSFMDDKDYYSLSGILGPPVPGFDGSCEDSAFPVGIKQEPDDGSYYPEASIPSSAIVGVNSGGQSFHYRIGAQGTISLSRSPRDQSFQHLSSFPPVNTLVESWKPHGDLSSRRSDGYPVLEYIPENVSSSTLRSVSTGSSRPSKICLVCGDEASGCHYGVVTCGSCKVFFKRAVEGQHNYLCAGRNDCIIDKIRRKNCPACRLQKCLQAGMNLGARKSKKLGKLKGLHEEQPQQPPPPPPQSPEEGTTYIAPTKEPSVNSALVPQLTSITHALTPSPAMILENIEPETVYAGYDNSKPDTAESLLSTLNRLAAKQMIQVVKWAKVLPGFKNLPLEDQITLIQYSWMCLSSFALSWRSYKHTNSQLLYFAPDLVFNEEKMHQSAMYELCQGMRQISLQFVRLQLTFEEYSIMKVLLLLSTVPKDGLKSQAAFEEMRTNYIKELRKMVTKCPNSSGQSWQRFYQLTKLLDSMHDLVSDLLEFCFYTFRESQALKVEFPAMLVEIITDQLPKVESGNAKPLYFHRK
In short: (§1)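 Adrenalectomized Wistar rats (140–160 g) were maintained on fluocortolone caproate 1 mg/kg on the day of surgery and fluocortolone 10 mg/kg sc one day before testing. Rats were infused with saline-glucose (0.05% NaCl, 5% glucose) containing aldosterone 50 μg/L at 3 mL/h. Compounds were given orally 1 h before infusion at 6.7, 13.4 and 26.8 mg/kg. Hourly urine Na and K were measured by flame photometry over 10–15 h.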

[4] = molecular target: T1, Progesterone receptor (Oryctolagus cuniculus); assay: Progestational activity in rabbit at 3.0 mg/kg oral dose; assay type: functional, organism-based; set-up: dose 3 mg/kg
In short: (§2)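 Clauberg test in rabbits after oral administration, run by literature procedures. Doses are listed […], and the read-out is the McPhail index.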

[5] = molecular target: T1, Progesterone receptor (Oryctolagus cuniculus); assay: Progestational activity in rabbit at 1.0 mg/kg oral dose; assay type: functional, organism-based; set-up: dose 1 mg/kg; in short: as §2
[6] = molecular target: T1, Progesterone receptor (Oryctolagus cuniculus); assay: Progestational activity in rabbit at 0.3 mg/kg oral dose; assay type: functional, organism-based; set-up: dose 0.3 mg/kg; in short: as §2
[7] = molecular target: T2, Androgen receptor (Rattus norvegicus)
[8] = molecular target: T3, Mineralocorticoid receptor (Rattus norvegicus); assay: Relative potency as antialdosterone activity compared to spironolactone 1 hr after oral administration; No activity; assay type: functional, organism-based; in short: as §1
[9] = molecular target: T3, Mineralocorticoid receptor (Rattus norvegicus); assay: Relative potency as antialdosterone activity compared to spironolactone 1 hr after oral administration; NA denotes no activity; assay type: functional, organism-based; in short: as §1
[10] = molecular target: T1, Progesterone receptor (Oryctolagus cuniculus); assay: Binding affinity for rat progesterone receptor compared to progesterone; No affinity
[11] = molecular target: T1, Progesterone receptor (Oryctolagus cuniculus); assay: Progestational activity in rabbit at 30.0 mg/kg oral dose; assay type: functional, organism-based; set-up: dose 30 mg/kg; in short: as §2

Compound	Competition factor [1]	Competition factor [2]	MRP [3]	MRP [8]	also measured
C[C@@H]1CC2(C)C(=CC1=O)C1CC1C1C2CCC2(C)C1C1CC1[C@@]21CCC(=O)O1 (some centres undefined)	105	inactive	< 100	–	–
CC12C=CC(=O)C=C1C1CC1C1C2CCC2(C)C1C1CC1[C@@]21CCC(=O)O1 (some centres undefined)	6.5	–	745	–	McPhail index [4]: 2.7; McPhail index [5]: 2.2; McPhail index [6]: 1; Competition factor [7]: 150
CC12CCC(=O)C=C1C1CC1C1C2[C@H](O)CC2(C)C1C1CC1[C@@]21CCC(=O)O1 (some centres undefined)	195	inactive	–	inactive	–
CC12C(=CC(=O)C[C@@H]1C#N)C1CC1C1C2CCC2(C)C1C1CC1[C@@]21CCC(=O)O1 (some centres undefined)	–	–	–	–	MRP [9]: inactive
C[C@]12CCC(=O)C=C1[C@@H]1C[C@@H]1[C@H]1[C@@H]3[C@@H]4C[C@@H]4[C@@]4(CCC(=O)O4)[C@@]3(C)CC[C@@H]12	2.7	–	685	–	–
C=C1CC2(C)C(=CC1=O)C1CC1C1C2CCC2(C)C1C1CC1[C@@]21CCC(=O)O1 (some centres undefined)	18	inactive	–	inactive	–
CC1=CC2(C)C(=CC1=O)C1CC1C1C2CCC2(C)C1C1CC1[C@@]21CCC(=O)O1 (some centres undefined)	35	–	–	inactive	–
C[C@H]1CC(=O)C=C2C3CC3C3C(CCC4(C)C3C3CC3[C@@]43CCC(=O)O3)C21C (some centres undefined)	–	–	100	–	Competition factor [7]: 70
CC12C(=CC(=O)[C@@H]3C[C@@H]31)C1CC1C1C2CCC2(C)C1C1CC1[C@@]21CCC(=O)O1 (some centres undefined)	2.1	–	520	–	Competition factor [7]: 25
CC(=O)S[C@@H]1CC2=CC(=O)CC[C@]2(C)[C@H]2CC[C@@]3(C)[C@@H](CC[C@@]34CCC(=O)O4)[C@H]12	21	–	100	–	–
CC12C(=CC(=O)CC1O)C1CC1C1C2CCC2(C)C1C1CC1[C@@]21CCC(=O)O1 (some centres undefined)	19	inactive	45	–	–
CC12CCC(=O)C=C1C1CC1C1C2CC(O)C2(C)C1C1CC1[C@@]21CCC(=O)O1 (some centres undefined)	25	inactive	–	inactive	–

Continued, in another order:

Competition factor [1]	Competition factor [2]	MRP [3]	MRP [8]	Compound	also measured
30	inactive	100	–	C[C@H]1CC2(C)C(=CC1=O)C1CC1C1C2CCC2(C)C1C1CC1[C@@]21CCC(=O)O1 (some centres undefined)	–
–	–	100	–	CC(=O)S[C@H]1CC(=O)C=C2C3CC3C3C(CCC4(C)C3C3CC3[C@@]43CCC(=O)O3)C21C (some centres undefined)	Competition factor [10]: inactive
33	–	–	inactive	CC12C=C(Cl)C(=O)C=C1C1CC1C1C2CCC2(C)C1C1CC1[C@@]21CCC(=O)O1 (some centres undefined)	–
5.8	–	> 100	–	CC12C(=CC(=O)C[C@@H]1S)C1CC1C1C2CCC2(C)C1C1CC1[C@@]21CCC(=O)O1 (some centres undefined)	McPhail index [11]: 3.5; Competition factor [7]: 63
–	inactive	240	–	CS[C@H]1CC(=O)C=C2C3CC3C3C(CCC4(C)C3C3CC3[C@@]43CCC(=O)O3)C21C (some centres undefined)	Competition factor [10]: inactive; McPhail index [11]: 3.8
–	–	–	inactive	CC12CCC(=O)C(Cl)=C1C1CC1C1C2CCC2(C)C1C1CC1[C@@]21CCC(=O)O1 (some centres undefined)	–

— ChEMBL document CHEMBL1122986, “Aldosterone antagonists. 1. Synthesis and activities of 6 beta,7 beta:15 beta,16 beta-dimethylene steroidal spirolactones” (J Med Chem, 1985)
